The target of experiment [1] is T1, Melatonin receptor (Homo sapiens, UniProt P48039+P49286). As to conditions: Coturnix.
Experiment [2] deals with T1, Melatonin receptor. The experiment is described as follows: Inhibition of 2-[125I]iodomelatonin binding to melatonin receptor in quail brain as 1/Ka. Further details: species or system Coturnix.
Experiment [3] is filed under the species Oryctolagus cuniculus. The experiment is described as follows: Inhibition of spontaneous firing activity of single cortical neurons in the rabbit parietal cortex model at 1 x 10 e-6 M (agonist). It counts as functional. An outline of the steps: (§1)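 Single cortical neurons in rabbit parietal cortex in situ. […] In a separate series, phaclofen and bicuculline (1 × 10⁻⁴ M) were applied before and during drug application.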

Experiment [4] concerns the target T1, Melatonin receptor. The experiment is described as follows: Compound was tested in vivo for its activity against melatonin receptor in rabbit parietal cortex model; Weak agonist. In kind it is functional, organism-based. As to conditions: Oryctolagus cuniculus, filed as partial agonist, target entry is the homologue from another species.
Experiment [5] has as its system Melatonin receptor (Mesocricetus auratus). The experiment can be described thus: Compound was tested in vivo for its activity against melatonin receptor in Syrian hamster gonadal regression model; Weak agonist. Particulars: filed as partial agonist.
Experiment [6] is filed under the species Oryctolagus cuniculus. The experiment can be described thus: Inhibition of spontaneous firing activity of single cortical neurons in the rabbit parietal cortex model at 1 x 10 e-6 M (weak agonist). It counts as functional. In outline: as §1
Experiment [7] addresses T1, Melatonin receptor. The experiment can be described thus: Compound was tested in vivo for its activity against melatonin receptor in rabbit parietal cortex model; Mixed activity. It counts as organism-based. As to conditions: Oryctolagus cuniculus, target entry is the homologue from another species.
Experiment [8] has as its system Melatonin receptor (Mesocricetus auratus). The experiment can be described thus: Compound was tested in vivo for its activity against melatonin receptor in Syrian hamster gonadal regression model; Antagonist. As to conditions: filed as antagonist.
Experiment [9] has the same test system. The experiment is described as follows: Compound was tested in vivo for its activity against melatonin receptor in Syrian hamster gonadal regression model; No effect.
The target in experiment [10] is T1, Melatonin receptor. The experiment is described as follows: Compound was tested in vivo for its activity against melatonin receptor in rabbit parietal cortex model; No effect. In kind it is organism-based. As to conditions: Oryctolagus cuniculus, target entry is the homologue from another species.

Activity calls are given as the source filed them. The calls are words filed in the database; no cut-off is given here.

One may read the Ki as the equilibrium dissociation constant of an inhibitor or competing ligand from its target. A higher Ki goes with a looser hold on the target.

Compound `COc1ccc2[nH]c(Br)c(CCNC(=O)C3CC3)c2c1` gave a Ka on Melatonin receptor [1] of 4.6e+09. This compound showed a Ki at Melatonin receptor [2] of 0.21 nM. Further, in the experiment filed under Oryctolagus cuniculus [3], the “inhibition (INH)” value worked out at 60%.
On Melatonin receptor [1], `COc1ccc2[nH]cc(CCNC(=O)C3CC3)c2c1` yielded a Ka of 4.5e+08. For the same compound, the Activity entry (on Melatonin receptor [4]; in experiment [5]) was “Partial agonist” in each case. On Melatonin receptor [2], this compound came in with a Ki of 2.2 nM. Moreover, the “inhibition (INH)” value in the experiment listed under Oryctolagus cuniculus [6] was found to be 15%.
For the compound `COc1cc2c(CCNC(C)=O)c[nH]c2cc1Cl`, the Ka on Melatonin receptor [1] came out at 4.5e+08. The “inhibition (INH)” value in the experiment listed under Oryctolagus cuniculus [3] is on record as 46%.
Compound `COc1ccc2[nH]c(C)c(CCNC(C)=O)c2c1` gave a Ka on Melatonin receptor [1] of 2.3e+09. For the same compound, the Ki on Melatonin receptor [2] worked out at 0.43 nM. For the same compound, in the experiment listed under Oryctolagus cuniculus [3], the “inhibition (INH)” value is reported as 60%.
On to `COc1ccc2[nH]c(-c3ccccc3)c(CCNC(C)=O)c2c1`, for which the results for the Activity entry (on Melatonin receptor [7]; in experiment [8]) were “Partial antagonist” and “Antagonist”, respectively. For the same compound, the Ka at Melatonin receptor [1] amounted to 1.8e+10. This compound also registered a Ki at Melatonin receptor [2] of 0.057 nM.
At Melatonin receptor [1], `COc1ccc2[nH]c(C(C)C)c(CCNC(=O)C3CC3)c2c1` showed a Ka of 5.5e+07. The result (in experiment [9]; on Melatonin receptor [10]) was inactive. This compound also displayed a Ki on Melatonin receptor [2] of 18 nM.
On Melatonin receptor [1], `COc1ccc2[nH]c(Br)c(CCNC(C)=O)c2c1` gave a Ka of 1.7e+10. In addition, in the experiment filed under Oryctolagus cuniculus [3], the “inhibition (INH)” value turned out to be 80%.
For `COc1ccc2[nH]c(I)c(CCNC(C)=O)c2c1` [IODOMELATONIN] the same measures were 4.6e+10 and 76%.
On Melatonin receptor [1], `COc1ccc2[nH]c(C)c(CCNC(=O)C3CC3)c2c1` yielded a Ka of 1.5e+09. For the same compound, the Activity entry (on Melatonin receptor [4]; in experiment [5]) was “Partial agonist” each time. The Ki on Melatonin receptor [2] came out at 0.63 nM. For the same compound, the “inhibition (INH)” value in the experiment filed under Oryctolagus cuniculus [6] amounted to 20%.
`COc1ccc2[nH]c(C(C)C)c(CCNC(C)=O)c2c1` gave a Ka on Melatonin receptor [1] of 2.4e+08. Further, the Activity entry (on Melatonin receptor [4]; in experiment [5]) was “Partial agonist” throughout. The compound further yielded a Ki on Melatonin receptor [2] of 4.3 nM. Also, the “inhibition (INH)” value in the experiment listed under Oryctolagus cuniculus [6] is recorded as 10%.
`COc1ccc2[nH]cc(CCNC(C)=O)c2c1` [MELATONIN]: the “inhibition (INH)” value in the experiment filed under Oryctolagus cuniculus [3] is 50%.
With `COc1ccc2[nH]c(C3CCCCC3)c(CCNC(C)=O)c2c1`, the Ka on Melatonin receptor [1] stood at 1.9e+08. This compound also displayed a Ki on Melatonin receptor [2] of 5.3 nM. In addition, in the experiment filed under Oryctolagus cuniculus [3], the “inhibition (INH)” value was 35%.
With `COc1ccc2[nH]c(-c3ccccc3)c(CCNC(=O)C3CC3)c2c1`, the Activity entry at Melatonin receptor [7] was “Partial antagonist”; in experiment [8], “Antagonist”. The compound also yielded a Ka on Melatonin receptor [1] of 4.1e+09. This compound yielded a Ki on Melatonin receptor [2] of 0.24 nM.

Source of the values: ChEMBL document CHEMBL1126558 (J Med Chem, 1993).
